# From PubChem
# Arr AP2 block – human beta-arrestin and AP2 interaction inhibition; FITC-arrestin peptide / GST-AP2 beads, flow cytometry; AP2 beta2 appendage carries R879A mutation; inhibition, % at 10 µM; 0.31% of 340,000 active; AID 504490;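 active = inhibition above a set limit, near 3 SD of compounds lacking own fluorescence, cut at about 54% in these data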
#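 System: GST-AP2 R879A glutathione beads. Medium: PBS with 0.05% Tween 20 and 0.1% BSA. Also added: FITC-arrestin peptide, 50 nM. Incubation: 12 min plus 1 h, RT. Measured by: high-throughput flow cytometry of beads, ex 488, em 535 nm. Evaluation: percent drop in bead-associated FITC signal.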
# ADAM17 inh – ADAM17 inhibition, QFRET primary screen | recombinant ADAM17, EDANS/DABCYL FRET peptide cleavage | 0.83% of 370,000 active | inhibition, % at 6.95 µM;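 active = inhibition above the mean of compounds lying between control limits plus 3 SD, set per campaign, cut at about 8.5% in these data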
# CaV13 ICDI inh – Primary screen for inhibitors of IQ motif and Ca2+-dependent inactivation inhibitor domain binding in CACNA1D, Förster resonance energy transfer in living cells, …; HEK cells, CFP/YFP FRET ICDI-IQ, plate reader, 10 min; percent FRET-ratio fall versus neutral wells; inhibition, % at 12.3 µM; 0.098% of 340,000 active; AID 743397;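 active = mean replicate inhibition of at least 30% and at least 1% of replicates passing that level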
# CendR NRP1 mod – alters CendR peptide binding to human NRP-1. FAM-RPARPAR peptide binding to NRP-1, fluorescence polarization. inhibition, % at 25 µM. 0.85% of 360,000 active;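 active = inhibition or corrected inhibition above about 18%, plus a signal ratio from 0.5 to 1.5, limit read from the data, passing the limit was not always enough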
# ADAM10 inh – ADAM10 inhibition, QFRET primary screen. inhibition, % at 7 µM. 0.62% of 370,000 active. O14672. recombinant ADAM10, EDANS/DABCYL FRET peptide cleavage, 3 h. AID 720582;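 active = inhibition above a per-campaign cutoff equal to the mean of compounds falling between control-based bounds plus 3 SD, cut at about 20% in these data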
# Target sequence (O14672 214-748 limits assumed): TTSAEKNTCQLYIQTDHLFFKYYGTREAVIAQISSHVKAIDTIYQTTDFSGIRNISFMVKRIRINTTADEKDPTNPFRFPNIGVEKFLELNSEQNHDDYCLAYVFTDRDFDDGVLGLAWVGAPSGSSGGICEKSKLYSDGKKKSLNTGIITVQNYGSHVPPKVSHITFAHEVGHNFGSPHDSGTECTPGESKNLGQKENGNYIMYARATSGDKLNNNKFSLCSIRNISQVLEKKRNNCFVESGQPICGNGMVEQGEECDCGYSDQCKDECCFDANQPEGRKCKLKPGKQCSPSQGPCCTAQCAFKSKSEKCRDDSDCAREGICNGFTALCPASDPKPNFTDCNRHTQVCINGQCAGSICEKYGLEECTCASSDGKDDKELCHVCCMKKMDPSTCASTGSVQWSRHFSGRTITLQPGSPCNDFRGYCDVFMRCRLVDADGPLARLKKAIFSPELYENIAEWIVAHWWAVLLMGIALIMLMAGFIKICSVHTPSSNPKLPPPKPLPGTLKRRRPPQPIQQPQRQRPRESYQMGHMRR
# FAS TE block – blocks the thioesterase domain of human fatty acid synthase. recombinant FAS-TE, OMFH fluorogenic substrate, fluorescence endpoint. P49327. inhibition, % at 15 µM. 0.67% of 360,000 active;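 active = compounds whose normalised, plate-corrected inhibition of enzyme fluorescence in the single-dose primary screen is 50% or more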
# FAS-TE inh conf – confirmation of human fatty acid synthase thioesterase inhibitors; shares compounds with FAS TE block; inhibition, % at 15 µM; recombinant FAS-TE, OMFH fluorogenic substrate, fluorescence; 45% of 2,300 active;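 active = compounds inhibiting the enzyme by at least 50% at 15 µM in any one of the replicates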
# Numbers stand for hits; 0 = inactive; - = no result given. Sampled rows, rich in hits. Any-hit rate of the full collection: about 2.9%.
SMILES,Arr AP2 block,ADAM17 inh,CaV13 ICDI inh,CendR NRP1 mod,ADAM10 inh,FAS TE block,FAS-TE inh conf
Cc1ccc(S(=O)(=O)N2CCOCC2)cc1NC(=O)CSc1nc2ccccc2c(=O)n1Cc1ccccc1,0,0,0,0,0,50,0
CC(=O)N1CCN(c2ccc(NC(=O)c3cccc(OCc4ccccc4)c3)cc2)CC1,0,0,-,0,0,0,-
N#CC(CCc1ccccc1[N+](=O)[O-])(CCc1ccccc1[N+](=O)[O-])C(N)=O,0,0,-,0,0,52,47
COc1cc(C(=O)N/N=C/c2coc3ccc(Cl)cc3c2=O)ccc1O,0,0,0,0,0,59,66
O=C(COc1ncnc2cc([N+](=O)[O-])ccc12)N(CCc1ccccc1)Cc1ccccc1,0,0,0,0,0,62.3,51.9
Cn1c(=O)c(=O)n(C)c2cc(S(=O)(=O)N3CCN(c4ccccc4Cl)CC3)ccc21,-,0,-,-,0,-,-
Cc1ccc(-n2[nH]c(C)c(/C=N/Nc3ccc([N+](=O)[O-])cc3[N+](=O)[O-])c2=O)cc1C,0,0,0,41,0,55,41
O=C(Nc1ccc(Nc2ccccc2)cc1)c1cc([N+](=O)[O-])ccc1Cl,0,0,0,0,0,59,49
O=C(c1ccc(Cl)c(Cl)c1)N1CCC(=O)N([C@H](COCc2cccc(C(F)(F)F)c2)Cc2ccccc2)CC1,-,0,0,0,0,0,-
Cc1ccc(NC(=S)NC2CCCC2)cc1C,0,0,0,0,0,0,-
CC(=O)c1cccc(-c2ccnc3c2CC(C(=O)Nc2cccc(OC(F)(F)F)c2)O3)c1 (centres undefined),-,0,0,0,0,54,57
Cc1ccc(CS(=O)(=O)Cc2ccc(C(=O)NCCCN3CC(C)CC(C)C3)o2)cc1 (centres undefined),0,0,0,0,0,0,-
O=C(NNC(=O)C12CC3CC(CC(C3)C1)C2)c1cccc([N+](=O)[O-])c1,0,0,0,0,0,0,-
COC(=O)c1ccccc1NC(=O)c1nc(S(=O)(=O)Cc2ccccc2)ncc1Cl,0,0,0,0,0,54,0
Cc1nn(-c2ccc([N+](=O)[O-])cc2)c2c1C(c1ccc(OC(F)F)cc1)N1C(=N2)C(=O)Nc2ccccc21 (centres undefined),0,0,0,0,0,86,0
CCCCn1c(=NC(C)=O)c(C#N)cc2c(=O)n3cccc(C)c3nc21,0,0,0,0,0,50,0
COc1ccc(C(C)(O)c2nc(-c3ccoc3)cs2)cc1 (centres undefined),-,0,0,0,0,0,-
COc1ccc(C/C(N)=N/OC(=O)c2cccc([N+](=O)[O-])c2)cc1,0,0,0,0,0,54,48
O=C(NNc1ccc([N+](=O)[O-])cc1)C12CC3CC(CC(C3)C1)C2,0,0,0,0,0,52,0
CCCCN1C(=O)NC(NC(=O)c2ccco2)(C(F)(F)F)C1=O (centres undefined),0,0,0,0,0,0,-
Cc1ccc2nc(-c3ccc(NC(=O)CSc4nnc(-c5cc(-c6ccc(F)cc6)n[nH]5)n4N)cc3)sc2c1,-,0,-,-,0,-,-
Cc1ccc(OCCNC(=O)c2cccc(C)c2)cc1,0,0,0,0,0,0,-
Cc1cccc(C)c1N1CCN(c2nc(N(C)C)oc(=O)c2C#N)CC1,0,0,0,0,0,56,0
COc1cc(C2Nc3cccc4cccc(c34)N2)ccc1OC(C)=O,0,-,-,0,-,0,-
Cc1ccc2c(C)nc(N/C(N)=N/S(=O)(=O)c3ccc([N+](=O)[O-])cc3)nc2c1,0,0,0,0,0,52,58
SMILES,Arr AP2 block,ADAM17 inh,CaV13 ICDI inh,CendR NRP1 mod,ADAM10 inh,FAS TE block,FAS-TE inh conf
CC(C)c1cc(Cn2c3ccccc3c(=O)n2C(C)CBr)on1 (centres undefined),-,0,0,0,0,0,-
CCCc1ccc(C(O)c2ncc(-c3ccc(OC)cc3)[nH]2)cc1 (centres undefined),-,0,0,0,0,0,-
Cc1nc(SCC(=O)Nc2c(C)n(C)n(-c3ccccc3)c2=O)nc(C)c1C,0,0,-,0,0,0,-
C=CCN1c2ccccc2[C@]23C[C@@H](C(=O)OC)N(C(=O)NCCC)C2=NC(C(=O)OC)=C(C(=O)OC)[C@H]13,0,0,0,0,0,79,0
CC(Oc1ccc(Br)cc1)C(=O)N1CCN(c2ccccn2)CC1 (centres undefined),0,0,0,0,0,0,-
COc1ccc(NC(=O)c2ccc3c(=O)n(-c4ccc(OC)cc4OC)c(=S)[nH]c3c2)c(OC)c1,0,0,0,0,0,0,-
CCOc1ccc(Nc2cc(C)nc3ccc(C)cc23)cc1,0,0,0,0,0,0,-
O=[N+]([O-])c1cc(CS(=O)(=O)Oc2ccc(Cl)cc2)c(O)c([N+](=O)[O-])c1,0,0,0,0,0,57,68
COc1ccc(NC(=O)Nc2cc(C)cc(C)c2)cn1,0,0,0,0,0,0,-
Cc1ccc(S(=O)(=O)N2CCN(c3ncnc4scc(-c5ccccc5)c34)CC2)cc1,0,0,0,0,0,51.7,0
CCOC(=O)C1CCN(c2nc3c(C)cccn3c(=O)c2/C=C(\C#N)S(=O)(=O)c2ccccc2)CC1,0,0,0,0,0,65,0
COc1cccc(C(C(=O)NC2CCCC2)N2CCN(c3cc(C)nc4ccccc34)CC2)c1OC (centres undefined),-,0,0,0,0,-,-
O=C(O)CC(NC(=O)C(c1ccccc1)c1ccccc1)c1cccc([N+](=O)[O-])c1 (centres undefined),0,0,0,0,0,52,64
CCOC(=O)CC(NC(=O)c1cc2ccccc2oc1=O)c1cccc([N+](=O)[O-])c1 (centres undefined),0,0,0,0,0,50,55
COc1ccc(Br)cc1CN(C)C(C)C(=O)Nc1cc([N+](=O)[O-])ccc1OC (centres undefined),0,0,0,0,0,54,0
Cc1nc(N2CCN(S(=O)(=O)c3ccccc3C#N)CC2)c2c(-c3ccccc3)csc2n1,0,0,0,0,0,83.2,0
O=C(Nc1cccc(S(=O)(=O)N2CCOCC2)c1)c1cccc(S(=O)(=O)N2CCCC2)c1,0,0,0,0,0,0,-
COc1ccc(-n2c(SCC(=O)NCc3cccs3)nc3[nH]ncc3c2=O)cc1,0,0,0,0,0,0,-
